Converted amounts (≈) assume the structure as drawn.
Tests used:
Homo sapiens [1] = test: Toxicity in healthy human assessed as occurrence of erythema at 250 […], po; type: organism-based; parameters: route oral; details: in vivo
Streptococcus pneumoniae [2] = test: Antimicrobial activity against ciprofloxacin-resistant Streptococcus pneumoniae; type: functional
Homo sapiens [3] = test: Clearance in healthy human at 125 […], po administered as single dose; type: ADME, organism-based; parameters: route oral; details: in vivo
In short: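 Randomized, double-blind, placebo-controlled single ascending oral dose in fasted healthy subjects (six on drug per cohort, with 240 ml water). Plasma sampled predose through 96 h and assayed by validated LC-MS/MS over 5–5,000 ng/ml. Oral clearance (CL_o) came from noncompartmental analysis, with AUC_0-∞ from linear trapezoids plus C_last/λz. Values are means (SD).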

[4] = Terminal phase elimination half-life in healthy human at 50 […], po administered single dose; type: ADME, organism-based; parameters: route oral; details: in vivo
In short: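 After one fasted oral dose (six healthy subjects per cohort), plasma was sampled from 0.5 to 96 h and assayed by LC-MS/MS (LLOQ 5 ng/ml). λz came from least-squares regression on at least the last three log-concentration points, and t1/2 = 0.693/λz. Values are means (SD).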

[5] = Renal clearance in healthy human at 250 mg, po administered as single dose; details: in vivo, read-out: CL_renal (converted)
[6] = Tmax in healthy human at 1000 mg/kg, po administered as single dose; type: ADME, organism-based; parameters: route oral; details: in vivo
In short: (§1)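 Tmax was read by visual inspection of individual plasma concentration–time profiles. Plasma was sampled at 0.5-h steps early on and then out to 96 h, and assayed by LC-MS/MS. Subjects were fasted healthy volunteers, six per cohort, given one oral dose with 240 ml water. Values are means (SD).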

[7] = Clearance in healthy human assessed as recovery of unchanged drug in urine at 25 […], po administered as single dose; type: ADME, organism-based; parameters: route oral; details: read-out: Recovered in urine
In short: (§2)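 Healthy volunteers, six on drug per cohort, fasted 10 h and given one oral dose with 240 ml water, then fasted 4 h more. Urine was pooled over intervals from 0-2 to 72-96 h and stored at about −70°C. Drug was measured by solid-phase extraction and LC-MS/MS (LLOQ 200 ng/ml), giving the percent of dose recovered unchanged. Values are means (SD).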

Homo sapiens [8] = test: Toxicity in healthy human assessed as occurrence of contact dermatitis at 25 […], po; type: organism-based; parameters: route oral; details: in vivo
In short: (§3)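 Randomized, double-blind, placebo-controlled single ascending oral doses in healthy volunteers (cohorts of 6 active, 2 placebo; 25–1,500 mg). After a 10-h fast, dose given with 240 ml water; fasting continued 4 h. Subjects were confined to 96 h postdose. AEs were recorded throughout dosing and at follow-up, reported as number and percentage of subjects with events per treatment.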

Homo sapiens [9] = test: Toxicity in healthy human assessed as occurrence of headache at 1500 […], po; type: organism-based; parameters: route oral; details: in vivo
Staphylococcus aureus = test: Ratio of fCmax to MIC90 for methicillin-resistant Staphylococcus aureus; type: functional
In short: (§4)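 Fasted healthy adults got a single oral 500 mg dose with 240 ml water. Plasma was sampled predose to 96 h and assayed by LC-MS/MS (5–5,000 ng/ml). Cmax was read from individual profiles, and AUC0-∞ came from linear trapezoid plus extrapolation. Free fraction was measured by ultrafiltration (30,000 MWCO) of 0.5 and 6 h plasma. Free exposure was divided by the isolate MIC90.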

[10] = Clearance in healthy human assessed as recovery of unchanged drug in urine at 50 […], po administered as single dose; type: ADME, organism-based; parameters: route oral; details: read-out: Recovered in urine; in short: as §2
[11] = Clearance in healthy human assessed as recovery of unchanged drug in urine at 125 […], po administered as single dose; type: ADME, organism-based; parameters: route oral; details: read-out: Recovered in urine; in short: as §2
Streptococcus pneumoniae [12] = test: Ratio of fAUC to MIC90 for Penicillin-sensitive Streptococcus pneumoniae; type: functional; in short: as §4
[13] = Tmax in healthy human at 1500 […], po administered as single dose; type: ADME, organism-based; parameters: route oral; details: in vivo; in short: as §1
Homo sapiens [14] = test: Toxicity in healthy human assessed as occurrence of nausea at 25 […], po; type: organism-based; parameters: route oral; details: in vivo
Homo sapiens [15] = test: Terminal volume of distribution in healthy human at 250 mg, po administered as single dose; details: in vivo
Homo sapiens [16] = test: Toxicity in healthy human assessed as occurrence of pruritus at 1500 […], po; type: organism-based; parameters: route oral; details: in vivo
Streptococcus pneumoniae [17] = test: Ratio of fCmax to MIC90 for penicillin-sensitive Streptococcus pneumoniae; type: functional; in short: as §4
Homo sapiens [18] = test: Toxicity in healthy human assessed as occurrence of abdominal pain at 125 […], po; type: organism-based, Abdomen; parameters: route oral; details: in vivo
In short: (§5)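 Double-blind, placebo-controlled single ascending oral dose; two placebo and six active subjects per cohort. Adverse events were recorded throughout the dosing period and at follow-up, with confinement to 96 h after dosing. Results are reported as number and percentage of subjects with the event (n/N × 100).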

Homo sapiens [19] = test: AUC (0 to infinity) in healthy human at 50 mg/kg, po administered as single dose; type: ADME, organism-based, Plasma; parameters: time infinity, route oral; details: in vivo
Homo sapiens [20] = test: Toxicity in healthy human assessed as occurrence of abdominal pain at 25 […], po; type: organism-based, Abdomen; parameters: route oral; details: in vivo; in short: as §5
[21] = Renal clearance in healthy human at 1500 […], po administered as single dose; type: ADME, organism-based, Kidney; parameters: route oral; details: in vivo, read-out: CL_renal (converted)
In short: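 Renal clearance (CL_r) came from noncompartmental analysis of plasma drawn through 96 h and urine collected over fixed intervals to 96 h. Subjects were fasted healthy volunteers, six per dose cohort, given one oral dose with 240 ml water. Plasma and urine were assayed by LC-MS/MS after solid-phase extraction, with urine LLOQ 200 ng/ml. Values are means (SD).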

Homo sapiens [22] = test: Terminal volume of distribution in healthy human at 500 mg, po administered as single dose; details: in vivo
[23] = Cmax in healthy human at 25 mg, po administered as single dose; details: in vivo
Homo sapiens [24] = test: Toxicity in healthy human assessed as occurrence of pruritus at 250 […], po; type: organism-based; parameters: route oral; details: in vivo
Homo sapiens [25] = test: Toxicity in healthy human assessed as occurrence of contact dermatitis at 250 […], po; type: organism-based; parameters: route oral; details: in vivo; in short: as §3
Homo sapiens [26] = test: Toxicity in healthy human assessed as occurrence of ear pain at 50 […], po; type: organism-based; parameters: route oral; details: in vivo
Homo sapiens [27] = test: Toxicity in healthy human assessed as occurrence of nausea at 1500 […], po; type: organism-based; parameters: route oral; details: in vivo
Homo sapiens [28] = test: Clearance in healthy human at 500 mg, po administered as single dose; details: in vivo
Homo sapiens [29] = test: Toxicity in healthy human assessed as occurrence of pruritus at 1000 […], po; type: organism-based; parameters: route oral; details: in vivo
Homo sapiens [30] = test: Toxicity in healthy human assessed as occurrence of nausea at 1000 […], po; type: organism-based; parameters: route oral; details: in vivo
Homo sapiens [31] = test: Toxicity in healthy human assessed as occurrence of ear pain at 1500 […], po; type: organism-based; parameters: route oral; details: in vivo
Homo sapiens [32] = test: Toxicity in healthy human assessed as occurrence of nausea at 125 […], po; type: organism-based; parameters: route oral; details: in vivo
Homo sapiens [33] = test: Toxicity in healthy human assessed as occurrence of oral hypoesthesia at 250 […], po; type: organism-based; parameters: route oral; details: in vivo
Homo sapiens [34] = test: Toxicity in healthy human assessed as occurrence of erythema at 500 […], po; type: organism-based; parameters: route oral; details: in vivo
Homo sapiens [35] = test: Toxicity in healthy human assessed as occurrence of ear pain at 250 […], po; type: organism-based; parameters: route oral; details: in vivo
Homo sapiens [36] = test: Toxicity in healthy human assessed as occurrence of ear pain at 1000 […], po; type: organism-based; parameters: route oral; details: in vivo

## COc1c(N2C[C@@H](C)C[C@H](N)C2)ccc2c(=O)c(C(=O)O)cn(C3CC3)c12 [NEMONOXACIN]
Homo sapiens [1]
  Activity: 0%
Streptococcus pneumoniae [2]
  MIC90: 0.12 mg/L (≈ 0.323 µM)
Homo sapiens [3]
  CL: 0.22 L/h/kg
[4]
  half-life: 8.49 h
[5]
  CL renal: 0.11 L/h/kg
[6]
  Tmax: 1.67 h
[7]
  dose excreted: 56.2%
Homo sapiens [8]
  Activity: 50%
Homo sapiens [9]
  Activity: 17%
Staphylococcus aureus
  Ratio: 48
[10]
  dose excreted: 51.1%
[11]
  dose excreted: 38.3%
Streptococcus pneumoniae [12]
  Ratio: 1812
[13]
  Tmax: 2.67 h
Homo sapiens [14]
  Activity: 0%
Homo sapiens [15]
  Vbeta: 3.58 L/kg
Homo sapiens [16]
  Activity: 50%
Streptococcus pneumoniae [17]
  Ratio: 191
Homo sapiens [18]
  Activity: 0%
Homo sapiens [19]
  AUC: 2.99 µg·h/mL
Homo sapiens [20]
  Activity: 0%
[21]
  CL renal: 0.069 L/h/kg
Homo sapiens [22]
  Vbeta: 4.25 L/kg
[23]
  Cmax: 0.15 µg/mL
Homo sapiens [24]
  Activity: 0%
Homo sapiens [25]
  Activity: 0%
Homo sapiens [26]
  Activity: 0%
Homo sapiens [27]
  Activity: 17%
Homo sapiens [28]
  CL: 0.2 L/h/kg
Homo sapiens [29]
  Activity: 17%
Homo sapiens [30]
  Activity: 0%
Homo sapiens [31]
  Activity: 0%
Homo sapiens [32]
  Activity: 0%
Homo sapiens [33]
  Activity: 0%
Homo sapiens [34]
  Activity: 0%
Homo sapiens [35]
  Activity: 0%
Homo sapiens [36]
  Activity: 0%

From ChEMBL document CHEMBL1212766, “Dose escalation study of the safety, tolerability, and pharmacokinetics of nemonoxacin (TG-873870), a novel potent broad-spectrum nonfluorinated quinolone, in healthy volunteers” (Antimicrob Agents Chemother, 2010)
